Experimental data reported in ChEMBL document CHEMBL4689842, “EUbOPEN Chemogenomics Library wave 1” (2021).

Tested on: U2OS
Experiment: Multiplex assay against U2OS
Assay type: toxicity, cell-based
Conditions: human
In short: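 Live cells were stained at seeding with Hoechst33342, BioTracker Green Microtubule Cytoskeleton Dye, MitoTracker Red and Annexin V Alexa Fluor 680, then imaged on a CQ1 microscope at 37°C and 5% CO2 after compound addition. CellPathfinder machine-learning gating split cells into Hoechst high-intensity objects or normal cells. Normal cells were split into healthy, pyknosed or fragmented nuclei, and pyknosed cells into mitotic or apoptotic. Tubulin, mitochondrial-mass and membrane-permeability phenotypes are per cents of healthy-nucleus cells.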

[1] = 12 h, 1 µM, compound concentration 1 uM, replicate 1
[2] = 12 h, 1 µM, compound concentration 1 uM, replicate 2
[3] = 12 h, 10 µM, compound concentration 10 uM, replicate 1
[4] = 12 h, 10 µM, compound concentration 10 uM, replicate 2
[5] = 24 h, 1 µM, compound concentration 1 uM, replicate 1
[6] = 24 h, 1 µM, compound concentration 1 uM, replicate 2
[7] = 24 h, 10 µM, compound concentration 10 uM, replicate 1
[8] = 24 h, 10 µM, compound concentration 10 uM, replicate 2
[9] = 48 h, 1 µM, compound concentration 1 uM, replicate 1
[10] = 48 h, 1 µM, compound concentration 1 uM, replicate 2
[11] = 48 h, 10 µM, compound concentration 10 uM, replicate 1
[12] = 48 h, 10 µM, compound concentration 10 uM, replicate 2

OC1(c2ccc(Cl)cc2)CCN(Cc2c[nH]c3ccccc23)CC1
Population Apoptotic (%) [1]: 64%
Population Fragmented Nuclei (%) [1]: 10%
Population Healthy Nuclei (%) [1]: 80%
Population Hoechst High Intensity Objects (%) [1]: 9%
Population Mitochondria Different-Phenotype (%) [1]: 15%
Population Mitotic Cells (%) [1]: 35%
Population Normal (%) [1]: 90%
Population Tubulin-Different-Phenotype (%) [1]: 11%
Total Cell Count [1]: 115
Population Apoptotic (%) [2]: 0%
Population Fragmented Nuclei (%) [2]: 13%
Population Healthy Nuclei (%) [2]: 77%
Population Hoechst High Intensity Objects (%) [2]: 10%
Population Membrane Permeable-Phenotype (%) [2]: 3%
Population Mitochondria Different-Phenotype (%) [2]: 13%
Population Mitotic Cells (%) [2]: 100%
Population Normal (%) [2]: 89%
Population Pyknosed Nuclei (%) [2]: 9%
Population Tubulin-Different-Phenotype (%) [2]: 9%
Total Cell Count [2]: 78
Population Apoptotic (%) [3]: 52%
Population Fragmented Nuclei (%) [3]: 15%
Population Healthy Nuclei (%) [3]: 35%
Population Hoechst High Intensity Objects (%) [3]: 5%
Population Membrane Permeable-Phenotype (%) [3]: 10%
Population Mitochondria Different-Phenotype (%) [3]: 92%
Population Mitotic Cells (%) [3]: 47%
Population Normal (%) [3]: 94%
Population Pyknosed Nuclei (%) [3]: 48%
Population Tubulin-Different-Phenotype (%) [3]: 84%
Total Cell Count [3]: 165
Population Apoptotic (%) [4]: 42%
Population Fragmented Nuclei (%) [4]: 13%
Population Healthy Nuclei (%) [4]: 38%
Population Hoechst High Intensity Objects (%) [4]: 3%
Population Membrane Permeable-Phenotype (%) [4]: 4%
Population Mitochondria Different-Phenotype (%) [4]: 95%
Population Mitotic Cells (%) [4]: 57%
Population Normal (%) [4]: 96%
Population Pyknosed Nuclei (%) [4]: 47%
Population Tubulin-Different-Phenotype (%) [4]: 60%
Total Cell Count [4]: 74
Population Apoptotic (%) [5]: 50%
Population Fragmented Nuclei (%) [5]: 7%
Population Healthy Nuclei (%) [5]: 82%
Population Hoechst High Intensity Objects (%) [5]: 4%
Population Membrane Permeable-Phenotype (%) [5]: 3%
Population Mitochondria Different-Phenotype (%) [5]: 6%
Population Mitotic Cells (%) [5]: 50%
Population Normal (%) [5]: 95%
Population Pyknosed Nuclei (%) [5]: 9%
Population Tubulin-Different-Phenotype (%) [5]: 10%
Total Cell Count [5]: 119
Population Apoptotic (%) [6]: 20%
Population Fragmented Nuclei (%) [6]: 5%
Population Healthy Nuclei (%) [6]: 88%
Population Hoechst High Intensity Objects (%) [6]: 8%
Population Membrane Permeable-Phenotype (%) [6]: 4%
Population Mitochondria Different-Phenotype (%) [6]: 13%
Population Mitotic Cells (%) [6]: 80%
Population Normal (%) [6]: 91%
Population Pyknosed Nuclei (%) [6]: 6%
Population Tubulin-Different-Phenotype (%) [6]: 8%
Total Cell Count [6]: 77
Population Apoptotic (%) [7]: 61%
Population Fragmented Nuclei (%) [7]: 20%
Population Healthy Nuclei (%) [7]: 22%
Population Hoechst High Intensity Objects (%) [7]: 9%
Population Membrane Permeable-Phenotype (%) [7]: 20%
Population Mitochondria Different-Phenotype (%) [7]: 79%
Population Mitotic Cells (%) [7]: 38%
Population Normal (%) [7]: 90%
Population Pyknosed Nuclei (%) [7]: 56%
Population Tubulin-Different-Phenotype (%) [7]: 50%
Total Cell Count [7]: 197
Population Apoptotic (%) [8]: 66%
Population Fragmented Nuclei (%) [8]: 21%
Population Healthy Nuclei (%) [8]: 27%
Population Hoechst High Intensity Objects (%) [8]: 5%
Population Membrane Permeable-Phenotype (%) [8]: 5%
Population Mitochondria Different-Phenotype (%) [8]: 94%
Population Mitotic Cells (%) [8]: 33%
Population Normal (%) [8]: 94%
Population Pyknosed Nuclei (%) [8]: 51%
Population Tubulin-Different-Phenotype (%) [8]: 52%
Total Cell Count [8]: 85
Population Apoptotic (%) [9]: 23%
Population Healthy Nuclei (%) [9]: 83%
Population Mitochondria Different-Phenotype (%) [9]: 11%
Population Mitotic Cells (%) [9]: 76%
Population Pyknosed Nuclei (%) [9]: 9%
Population Tubulin-Different-Phenotype (%) [9]: 8%
Total Cell Count [9]: 132
Population Apoptotic (%) [10]: 41%
Population Fragmented Nuclei (%) [10]: 7%
Population Healthy Nuclei (%) [10]: 81%
Population Hoechst High Intensity Objects (%) [10]: 3%
Population Membrane Permeable-Phenotype (%) [10]: 3%
Population Mitochondria Different-Phenotype (%) [10]: 17%
Population Mitotic Cells (%) [10]: 58%
Population Normal (%) [10]: 96%
Population Pyknosed Nuclei (%) [10]: 11%
Population Tubulin-Different-Phenotype (%) [10]: 16%
Total Cell Count [10]: 85
Population Apoptotic (%) [11]: 79%
Population Fragmented Nuclei (%) [11]: 37%
Population Healthy Nuclei (%) [11]: 6%
Population Hoechst High Intensity Objects (%) [11]: 12%
Population Membrane Permeable-Phenotype (%) [11]: 25%
Population Mitochondria Different-Phenotype (%) [11]: 87%
Population Mitotic Cells (%) [11]: 20%
Population Normal (%) [11]: 88%
Population Pyknosed Nuclei (%) [11]: 56%
Population Tubulin-Different-Phenotype (%) [11]: 62%
Total Cell Count [11]: 282
Population Apoptotic (%) [12]: 70%
Population Fragmented Nuclei (%) [12]: 32%
Population Healthy Nuclei (%) [12]: 12%
Population Hoechst High Intensity Objects (%) [12]: 8%
Population Membrane Permeable-Phenotype (%) [12]: 75%
Population Mitochondria Different-Phenotype (%) [12]: 75%
Population Mitotic Cells (%) [12]: 29%
Population Normal (%) [12]: 91%
Population Pyknosed Nuclei (%) [12]: 54%
Population Tubulin-Different-Phenotype (%) [12]: 50%
Total Cell Count [12]: 111
